ChEMBL document CHEMBL1155793, “Phenyl phosphotriester derivatives of AZT: variations upon the SATE moiety” (Bioorg Med Chem, 2008)
Converted amounts (≈) assume the structure as drawn.

What was measured:
[1] = Stability in human CEM-SS cell culture medium; format: ADME, cell-based
Method in brief: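 Compound at an initial 50 µM was incubated in culture medium of 90% RPMI 1640 plus 10% fetal calf serum, heat-inactivated 30 min at 56 °C. Analysis was by on-line ISRP-cleaning HPLC (0–80% acetonitrile in 20 mM TEAA pH 6.9, 267 nm) with HPLC/MS or co-injection identification. Half-lives came from pseudo-first-order exponential fits. Mean of three experiments.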

[2] = Stability in human CEM-SS cell extracts; format: ADME, cell-based
Method in brief: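 CEM-SS cell extracts were incubated with compound at an initial 50 µM. Samples were analysed by on-line ISRP-cleaning HPLC (0–80% acetonitrile gradient in 20 mM TEAA pH 6.9, detection 267 nm), with metabolites identified by HPLC/MS or co-injection. Half-lives came from pseudo-first-order mono- or polyexponential regression. Mean of three experiments.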

[3] = Chemical stability in water at pH 6.8; format: physicochemical
Method in brief: (§1)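 Compound at an initial 50 µM was incubated in water (pH 6.8) or RPMI 1640 (pH 7.5). Samples were analysed by on-line ISRP-cleaning HPLC: TEAA 20 mM pH 6.9 wash, then 0–80% acetonitrile gradient, UV 267 nm. Products were identified by HPLC/MS or co-injection. Half-lives came from pseudo-first-order mono- or polyexponential fits of peak areas. Mean of two experiments.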

[4] = Chemical stability in RPMI1640 medium at pH 7.5; format: physicochemical; method in brief: as §1
[5] = system: Human immunodeficiency virus 1; test: Antiviral activity against HIV1 infected human CEM-SS cells; format: functional, organism-based; conditions: Human immunodeficiency virus 1, CEM-SS
[6] = Cytotoxicity against human CEM-SS cells; format: cell-based
[7] = system: Human immunodeficiency virus 1; test: Antiviral activity against HIV1 infected human MT4 cells; format: functional, organism-based; conditions: Human immunodeficiency virus 1, MT4
[8] = Cytotoxicity against human MT4 cells; format: cell-based
[9] = system: Human immunodeficiency virus 1; test: Antiviral activity against HIV1 infected human thymidine kinase-deficient CEM cells; format: functional, organism-based; conditions: Human immunodeficiency virus 1, CCRF-CEM
[10] = Cytotoxicity against human thymidine kinase-deficient CEM cells; format: cell-based, CCRF-CEM
[11] = Lipophilicity, log P of the compound; format: physicochemical; conditions: octanol/water
Method in brief: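 Log P values were calculated with software, not measured experimentally.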

[12] = Aqueous solubility of the compound; format: physicochemical

Structure (SMILES) | half-life [1] [h] | half-life [2] [h] | half-life [3] [h] | half-life [4] [h] | EC50 [5] [µM] | CC50 [6] [µM] | EC50 [7] [µM] | CC50 [8] [µM] | EC50 [9] [µM] | CC50 [10] [µM] | logP ([11]; read-out: logP) | solubility [12] [µg/mL] | logP [11]
Cc1cn([C@H]2C[C@H](N=[N+]=[N-])[C@@H](COP(=O)(OCCSC(=O)[C@@H](NC(=O)OC(C)(C)C)C(C)C)Oc3ccccc3)O2)c(=O)[nH]c1=O (stereo partly specified) | 197 | 106 | > 960 | > 216 |  |  |  |  |  |  |  |  | 
Cc1cn([C@H]2C[C@H](N=[N+]=[N-])[C@@H](CO)O2)c(=O)[nH]c1=O [ZIDOVUDINE] |  |  |  |  | 0.003 | > 100 | 0.015 | > 100 | > 100 | > 100 |  |  | 
Cc1cn([C@H]2C[C@H](N=[N+]=[N-])[C@@H](COP(=O)(OCCSC(=O)C(C)(C)N)Oc3ccccc3)O2)c(=O)[nH]c1=O (stereo partly specified) | < 0.0167 | 0.133 | > 144 | 0.1 | 0.009 | > 120 | 0.054 | > 120 | 90 | > 120 | 2 |  | 
Cc1cn([C@H]2C[C@H](N=[N+]=[N-])[C@@H](COP(=O)(OCCSC(=O)C(C)(C)NC(=O)OC(C)(C)C)Oc3ccccc3)O2)c(=O)[nH]c1=O (stereo partly specified) | 338 | 40.8 | > 480 | > 288 |  |  |  |  |  |  |  |  | 
Cc1cn([C@H]2C[C@H](N=[N+]=[N-])[C@@H](COP(=O)(OCCSC(=O)C(C)(C)CO)Oc3ccccc3)O2)c(=O)[nH]c1=O (stereo partly specified) | 331 | 14.8 |  |  | 0.006 | > 130 | 0.03 | > 130 | 3.9 | > 130 | 2 | 6640 (≈ 11.4 mM) | 
Cc1cn([C@H]2C[C@H](N=[N+]=[N-])[C@@H](COP(=O)(OCCSC(=O)C(C)(C)C)Oc3ccccc3)O2)c(=O)[nH]c1=O (stereo partly specified) | 607 | 1.5 |  |  | 0.015 | > 10 | 0.81 | > 10 | 0.45 | > 10 |  | 57 (≈ 0.1 mM) | 2
Cc1cn([C@H]2C[C@H](N=[N+]=[N-])[C@@H](COP(=O)(OCCSC(=O)C(C)(CO)CO)Oc3ccccc3)O2)c(=O)[nH]c1=O (stereo partly specified) | 211 | 178 |  |  | 0.012 | > 150 | 0.074 | > 150 | > 100 | > 150 | 2 | 60600 (≈ 101 mM) | 
Cc1cn([C@H]2C[C@H](N=[N+]=[N-])[C@@H](COP(=O)(OCCSC(=O)[C@@H](N)C(C)C)Oc3ccccc3)O2)c(=O)[nH]c1=O (stereo partly specified) | < 0.0167 | < 0.0167 | 1820 | < 0.0167 | 0.001 | > 120 | 0.004 | > 120 | 81 | > 120 | 2 |  | 
